Series [1] addresses T1, Polyunsaturated fatty acid 5-lipoxygenase (Homo sapiens) (UniProt P09917).
T1 sequence (whole entry): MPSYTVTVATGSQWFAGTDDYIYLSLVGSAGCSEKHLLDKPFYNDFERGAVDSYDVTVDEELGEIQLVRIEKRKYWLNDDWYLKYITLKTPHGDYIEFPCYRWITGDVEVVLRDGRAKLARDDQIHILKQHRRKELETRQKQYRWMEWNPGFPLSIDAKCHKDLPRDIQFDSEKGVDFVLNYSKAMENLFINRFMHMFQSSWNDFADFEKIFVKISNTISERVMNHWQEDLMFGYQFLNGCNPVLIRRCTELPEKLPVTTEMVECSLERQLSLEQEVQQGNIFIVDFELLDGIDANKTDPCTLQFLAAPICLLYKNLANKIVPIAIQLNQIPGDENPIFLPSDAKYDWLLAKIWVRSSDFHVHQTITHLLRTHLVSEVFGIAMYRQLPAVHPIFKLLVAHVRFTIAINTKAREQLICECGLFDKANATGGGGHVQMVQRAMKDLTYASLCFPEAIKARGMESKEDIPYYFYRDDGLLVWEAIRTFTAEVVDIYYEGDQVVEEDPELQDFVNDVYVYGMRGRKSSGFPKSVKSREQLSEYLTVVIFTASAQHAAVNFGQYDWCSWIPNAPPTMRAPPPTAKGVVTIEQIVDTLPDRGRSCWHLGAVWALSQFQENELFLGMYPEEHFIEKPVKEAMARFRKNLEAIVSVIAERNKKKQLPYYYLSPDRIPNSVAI
Put plainly: Inhibition of human recombinant 5-lipoxygenase expressed in Escherichia coli BL21 assessed as enzyme product formation measured up to 30 uM in presence of 13(S)-HpODE. In outline: (§1)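 Human 5-LO expressed in E. coli BL21 (pT3-5LO), affinity-purified and used at once. 0.5 µg enzyme in 1 ml PBS/EDTA with 1 mM ATP preincubated with compound 5–10 min at 4 °C, then warmed 30 s at 37 °C. Reaction started with 2 mM CaCl₂ and AA (routinely 20 µM), with or without 1 µM 13(S)-HpODE. Run 10 min at 37 °C, stopped with ice-cold methanol, products analysed by HPLC. Washout: 10-fold dilution (10 to 1 µM).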

The target of series [2] is T1, Polyunsaturated fatty acid 5-lipoxygenase (Homo sapiens). In words: Inhibition of 5-lipoxygenase in LPS/fMLP-stimulated human PMNL assessed as enzyme product formation preincubated 15 mins by ELISA analysis. Conditions: in the assay text read “10 mins” for “15 mins”. In outline: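 Human PMNL in PBS/glucose primed with 1 µg/ml LPS for 10 min at 37 °C, then 0.3 U/ml adenosine deaminase added. After another 10 min, cells given compound (0.3–10 µM) for 10 min, then stimulated with 1 µM fMLP. LTB₄ measured by ELISA.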
(ELISA stands for enzyme-linked immunosorbent assay.)

The target of series [3] is T2, Cytosolic phospholipase A2 (Homo sapiens) (UniProt P47712).
T2 sequence (whole entry): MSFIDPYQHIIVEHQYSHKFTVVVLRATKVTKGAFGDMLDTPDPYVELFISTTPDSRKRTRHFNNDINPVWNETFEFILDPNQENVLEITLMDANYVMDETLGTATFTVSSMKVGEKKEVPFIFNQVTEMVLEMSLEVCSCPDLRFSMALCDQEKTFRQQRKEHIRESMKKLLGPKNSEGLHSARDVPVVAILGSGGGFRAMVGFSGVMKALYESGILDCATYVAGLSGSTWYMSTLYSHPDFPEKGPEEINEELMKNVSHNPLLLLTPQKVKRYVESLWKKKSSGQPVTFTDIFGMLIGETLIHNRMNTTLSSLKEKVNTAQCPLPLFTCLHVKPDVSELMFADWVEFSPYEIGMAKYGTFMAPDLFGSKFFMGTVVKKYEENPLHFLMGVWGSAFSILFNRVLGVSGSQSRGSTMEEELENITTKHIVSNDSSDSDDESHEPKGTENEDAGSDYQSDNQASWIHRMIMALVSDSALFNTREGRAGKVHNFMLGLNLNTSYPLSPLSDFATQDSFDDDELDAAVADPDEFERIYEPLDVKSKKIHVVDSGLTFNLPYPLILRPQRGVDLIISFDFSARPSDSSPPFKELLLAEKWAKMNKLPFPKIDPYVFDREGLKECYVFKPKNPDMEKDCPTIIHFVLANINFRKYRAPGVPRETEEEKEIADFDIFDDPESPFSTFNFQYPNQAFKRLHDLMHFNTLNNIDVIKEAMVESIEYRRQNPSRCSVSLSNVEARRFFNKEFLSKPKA
Put plainly: Inhibition of cPLA2 assessed as residual activity at 10 uM after 5 mins.

Series [4] deals with T1, Polyunsaturated fatty acid 5-lipoxygenase (Homo sapiens). In words: Inhibition of human recombinant 5-lipoxygenase expressed in Escherichia coli BL21 assessed as enzyme product formation measured after washout. The method in brief: as §1
The subject of series [5] is A549. In words: Cytotoxicity against human A549 cells assessed as cell viability at 10 uM after 16 hrs by MTT assay. Type of series: cell-based. Conditions: a549, 5 h, in the assay text read “5 hrs” for “16 hrs”. The method in brief: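 A549 cells plated at 4 × 10⁴ cells per well, incubated 16 h at 37 °C, 5% CO₂, then exposed to 10 µM compound or DMSO (≤0.3% final) for 5 h. MTT added for 4 h, formazan solubilized with SDS in 20 mM HCl, absorbance at 595 nm read relative to vehicle-treated cells.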
(In general: Tetrazolium assays rely on reduction of a dye to a coloured formazan, in cell work by metabolically active cells.)

Calls of active or inactive are those of the source. The rule behind the calls is not given here.

For `CCCCC(Sc1ccc(OCCCOc2ccc(-c3ccccc3)cc2)cc1)C(=O)O` (stereo not given), the inhibition entry in series [1], in series [2] and in series [4] was “Active” throughout. For the same compound, the Activity in series [3] was 106%; in series [5], “Non-toxic”.

The values are drawn from ChEMBL document CHEMBL1777776, “Identification of 2-mercaptohexanoic acids as dual inhibitors of 5-lipoxygenase and microsomal prostaglandin E₂ synthase-1” (Bioorg Med Chem, 2011).
